Here are results for one compound from ChEMBL document CHEMBL4038325, “Opioid Receptor Modulators with a Cinnamyl Group” (J Med Chem, 2017).

pIC50: −log10 of the molar value. The source made the active and inactive calls. The rule behind the calls is not given here.

Data set [1] deals with Delta-type opioid receptor (Homo sapiens) (UniProt P41143). In words: Agonist activity at recombinant human DOR expressed in HEK293T cells assessed as inhibition of forskolin-stimulated cAMP level at 10 uM preincubated for 15 to 20 mins followed by forskolin addition by GloSensor assay relative to control. The following applies: HEK-293T. The data set is classed as functional, cell-based. The gist of the method: (§1)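 HEK293T transiently co-transfected (calcium phosphate) with DOR or MOR plus pGloSensor-22F. Cells were loaded with luciferin in HBSS/20 mM HEPES pH 7.4 for 90 min, then given compound in triplicate for 15-20 min at 37°C. Forskolin added (final 10 µM); luminescence read. cAMP signal normalized to forskolin-alone control.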
(Cyclic AMP is a second messenger, typically raised through Gs and lowered through Gi signalling.)

The target in data set [2] is T1, Mu-type opioid receptor (Homo sapiens, UniProt P35372). The settings on record: HEK-293T, at 10 µM.
Data set [3] relates to Mus musculus. In words: Analgesic activity in C57BL/6J mouse assessed as tail withdrawal latency at 10 mg/kg measured after 30 mins in presence of KOR antagonist norBNI by tail flick test. The data set is classed as functional, organism-based. The gist of the method:
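Male C57BL/6J mice (5-6/group) received norBNI 10 mg/kg i.p. 30 min before test compound at 10 mg/kg i.p. Tail withdrawal latency in 52 ± 0.5°C water was measured at the 30 min time point, three readings, by a blinded observer.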
In general terms: In hot-plate and tail-flick tests a longer latency is read as antinociception.

The target of data set [4] is Delta-type opioid receptor (Homo sapiens) (UniProt P41143). In words: Antagonist activity at recombinant human DOR expressed in HEK293T cells assessed as reduction in DADLE-induced inhibition of forskolin-stimulated cAMP level at 10 uM preincubated for 15 to 20 mins followed by DADLE and forskolin addition by GloSensor assay relative to control. The data set is classed as functional, cell-based. The following applies: HEK-293T. The gist of the method: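 HEK293T transiently expressing DOR plus GloSensor-22F were given compound in triplicate for 15-20 min at 37°C. DADLE (1 µM) was then added, followed by forskolin (10 µM); luminescence read. Signal normalized to % control (agonist + forskolin).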

Data set [5] has as its target Histamine H1 receptor (Homo sapiens) (UniProt P35367). As to the kind of experiment: Antagonist activity at histamine H1 receptor (unknown origin) at 10 uM. Summed up: (§2)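 Primary screen, agonist and antagonist modes, each receptor tested separately. Compounds at 10 µM in triplicate; response taken as % inhibition or stimulation relative to control. Compounds giving at least 50% effect were then run over 10 µM to 10 pM to obtain EC50/IC50.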

Data set [6] deals with T2, D(2) dopamine receptor (Homo sapiens, UniProt P14416). In words: Agonist activity at dopamine D2 receptor (unknown origin) at 10 uM. The gist of the method:
as §2

The target of data set [7] is Histamine H1 receptor (Homo sapiens) (UniProt P35367). In words: Agonist activity at histamine H1 receptor (unknown origin) at 10 uM. Summed up: as §2
The subject of data set [8] is Mus musculus. As to the kind of experiment: Analgesic activity in C57BL/6J mouse assessed as tail withdrawal latency at 10 mg/kg by tail flick test. It counts as functional, organism-based. Summed up:
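Male C57BL/6J mice, 6-8 weeks, 22-25 g; 5-6 per group. Dosed 10 mg/kg i.p. Distal third of tail immersed in 52 ± 0.5°C water; latency recorded three times per time point by a blinded observer. Latency expressed as % of baseline taken 15 min before dosing, followed over time; area under curve also calculated.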

In data set [9] the target is T2, D(2) dopamine receptor. In words: Antagonist activity at dopamine D2 receptor (unknown origin) at 10 uM. The gist of the method:
as §2

For data set [10], the target named is T1, Mu-type opioid receptor. As to the kind of experiment: Agonist activity at recombinant human MOR expressed in HEK293T cells assessed as inhibition of forskolin-stimulated cAMP level at 10 uM preincubated for 15 to 20 mins followed by forskolin addition by GloSensor assay relative to control. It counts as functional, cell-based. The following applies: HEK-293T. Summed up: as §1

For data set [11], the target named is Kappa-type opioid receptor (Homo sapiens, UniProt P41145). In words: Agonist activity at recombinant human KOR expressed in HEK293T cells assessed as inhibition of forskolin-stimulated cAMP level preincubated for 15 to 20 mins followed by forskolin addition by GloSensor assay. It counts as functional, cell-based, HEK-293T. The gist of the method: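 HEK293T transiently transfected with hKOR plus GloSensor-22F plasmid. Compounds (10 µM to 10 pM, triplicate) added for 15-20 min at 37°C, then forskolin added (final 10 µM). Luminescence of live cells normalized to % forskolin-alone control. IC50 from non-linear regression; two independent experiments.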

For orientation: pIC50 means −log10 of the IC50, conventionally taken in molar units.

T2 sequence (P14416 whole entry): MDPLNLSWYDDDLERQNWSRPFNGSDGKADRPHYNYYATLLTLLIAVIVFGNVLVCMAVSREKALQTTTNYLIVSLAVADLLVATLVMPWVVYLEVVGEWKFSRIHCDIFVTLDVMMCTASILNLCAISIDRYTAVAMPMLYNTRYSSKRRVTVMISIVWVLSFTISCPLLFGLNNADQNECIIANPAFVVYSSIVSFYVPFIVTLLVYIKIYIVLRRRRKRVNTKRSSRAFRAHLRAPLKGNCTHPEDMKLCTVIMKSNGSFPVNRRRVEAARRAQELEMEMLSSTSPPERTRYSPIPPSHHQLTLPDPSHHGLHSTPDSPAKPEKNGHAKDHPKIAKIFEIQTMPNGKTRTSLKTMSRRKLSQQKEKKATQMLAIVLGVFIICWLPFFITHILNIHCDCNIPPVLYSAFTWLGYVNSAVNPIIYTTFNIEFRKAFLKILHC
Delta-type opioid receptor (Homo sapiens), sequence (P41143 whole entry): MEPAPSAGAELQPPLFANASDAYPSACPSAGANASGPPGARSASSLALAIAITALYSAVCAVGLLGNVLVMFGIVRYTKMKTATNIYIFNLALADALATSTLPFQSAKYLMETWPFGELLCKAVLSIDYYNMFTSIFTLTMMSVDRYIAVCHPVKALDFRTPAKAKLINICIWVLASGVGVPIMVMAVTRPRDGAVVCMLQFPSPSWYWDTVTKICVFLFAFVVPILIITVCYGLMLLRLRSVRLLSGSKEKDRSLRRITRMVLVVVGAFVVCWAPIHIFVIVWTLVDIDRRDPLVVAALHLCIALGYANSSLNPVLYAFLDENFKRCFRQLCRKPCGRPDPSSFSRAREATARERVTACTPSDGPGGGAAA
Kappa-type opioid receptor, sequence (P41145 whole entry): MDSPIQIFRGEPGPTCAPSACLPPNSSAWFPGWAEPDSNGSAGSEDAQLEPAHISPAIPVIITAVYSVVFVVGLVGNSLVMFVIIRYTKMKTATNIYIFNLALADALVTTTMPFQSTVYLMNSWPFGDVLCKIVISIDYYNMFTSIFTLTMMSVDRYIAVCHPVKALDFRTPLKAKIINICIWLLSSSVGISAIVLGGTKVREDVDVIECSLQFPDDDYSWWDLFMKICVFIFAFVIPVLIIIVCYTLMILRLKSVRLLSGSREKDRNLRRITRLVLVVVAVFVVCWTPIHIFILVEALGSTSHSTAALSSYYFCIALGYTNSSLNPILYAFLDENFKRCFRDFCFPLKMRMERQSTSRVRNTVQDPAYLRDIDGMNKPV
T1 sequence (P35372 whole entry): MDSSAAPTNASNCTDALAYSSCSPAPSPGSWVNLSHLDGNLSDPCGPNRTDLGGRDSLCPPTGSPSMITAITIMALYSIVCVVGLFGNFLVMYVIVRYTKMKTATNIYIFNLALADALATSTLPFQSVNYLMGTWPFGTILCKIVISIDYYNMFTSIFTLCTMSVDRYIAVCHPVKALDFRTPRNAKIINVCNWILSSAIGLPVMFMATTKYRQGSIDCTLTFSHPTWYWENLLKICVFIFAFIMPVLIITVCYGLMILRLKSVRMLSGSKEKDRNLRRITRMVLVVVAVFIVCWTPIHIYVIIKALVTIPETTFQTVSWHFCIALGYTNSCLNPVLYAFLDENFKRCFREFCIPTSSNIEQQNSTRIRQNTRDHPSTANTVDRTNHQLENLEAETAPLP
Histamine H1 receptor (Homo sapiens), sequence (P35367 whole entry): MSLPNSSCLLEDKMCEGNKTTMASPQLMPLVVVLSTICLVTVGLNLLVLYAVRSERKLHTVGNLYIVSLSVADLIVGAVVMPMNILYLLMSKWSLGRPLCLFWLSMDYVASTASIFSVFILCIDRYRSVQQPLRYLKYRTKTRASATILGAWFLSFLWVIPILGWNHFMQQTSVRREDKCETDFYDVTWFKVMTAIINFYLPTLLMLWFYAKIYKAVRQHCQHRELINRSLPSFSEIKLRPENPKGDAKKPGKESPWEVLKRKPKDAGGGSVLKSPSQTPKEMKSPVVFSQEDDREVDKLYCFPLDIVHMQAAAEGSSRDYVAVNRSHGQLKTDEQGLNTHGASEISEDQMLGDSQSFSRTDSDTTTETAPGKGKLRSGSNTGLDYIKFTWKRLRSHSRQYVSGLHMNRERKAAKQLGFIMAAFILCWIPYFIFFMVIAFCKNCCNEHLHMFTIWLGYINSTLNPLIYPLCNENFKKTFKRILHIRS

`O=C(O)/C(=C/c1ccccc1)CN1CCN(c2cccc(Cl)c2Cl)CC1`: the inhibition entry (in [1]; at Mu-type opioid receptor [2]; in data set [4]; in [5]; on Mu-type opioid receptor [10]) was “inactive” each time. Moreover, the outcome (with Mus musculus [3]; in data set [7]) was inactive. The Activity entry on D(2) dopamine receptor [6] is “Not Active”; with Mus musculus [8], “Dose-dependent effect”. In addition, the “inhibition (INH)” value at D(2) dopamine receptor [9] is given as “Not Active”. Further, the pIC50 in [11] (read-out: IC50) is 6.10. Further, in data set [11] (read-out: pIC50 (converted)), the IC50 is 716 to 813 nM.
